Source: ChEMBL document CHEMBL1128396, “Synthesis and biological evaluation of a series of new parenteral optically active 3-[[(N-alkylpyridinium-4'-yl)thio]methyl]-2-oxaisocephems” (1995)
Values after ≈ are worked out from the molar mass of the structure shown.

Assays:
Assay type in all cases: functional
[1] = system: Staphylococcus aureus; assay: Antibacterial activity was determined against Methicillin-resistant Staphylococcus aureus (MRSA) 5038 (Gram-positive)
[2] = system: Serratia marcescens; assay: Antibacterial activity was determined against Serratia marcescens ATCC 12648 (Gram-negative)
Procedure, shortened: (§1)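 2-fold agar dilution on Müller-Hinton agar. Overnight broth cultures were diluted to about 10^6 CFU/mL, and 10^4 CFU/spot was applied to plates with graded drug concentrations. Plates were incubated 18 h at 37 °C.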

[3] = system: Enterococcus faecalis; assay: Antibacterial activity was determined against Enterococcus faecalis ATCC 21212 (Gram-positive); procedure, shortened: as §1
[4] = system: Klebsiella pneumoniae; assay: Antibacterial activity was determined against Klebsiella pneumoniae NCTC 9632 (Gram-negative); procedure, shortened: as §1
[5] = system: Staphylococcus aureus; assay: Antibacterial activity was determined against Staphylococcus aureus FDA 209P (Gram-positive); procedure, shortened: as §1
[6] = system: Escherichia coli; assay: Antibacterial activity was determined against Escherichia coli NIHJ JC-2 (Gram-negative); procedure, shortened: as §1
[7] = system: Staphylococcus epidermidis; assay: Antibacterial activity was determined against Staphylococcus epidermidis ATCC 12228 (Gram-positive); procedure, shortened: as §1
[8] = system: Pseudomonas aeruginosa; assay: Antibacterial activity was determined against Pseudomonas aeruginosa ATCC 10145 (Gram-negative); procedure, shortened: as §1
[9] = system: Enterococcus faecalis; assay: In vitro antibacterial activity against clinical isolates Enterococcus faecalis was determined; procedure, shortened: as §1
[10] = system: Mus musculus; assay: Antibacterial activity was determined against Escherichia coli 29 at a challenge dose of 1.35*10e6 (cells/mouse) administered subcutaneously; conditions: sc
Procedure, shortened: (§2)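 Cultures were grown overnight at 37 °C in tryptic soy broth (S. aureus, MRSA, E. faecalis) or Müller-Hinton broth (E. coli, S. pneumoniae). Graded doses were given subcutaneously 1 h post-infection. ED50 was calculated by probit from day-7 survival, with 95% confidence limits.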

[11] = system: Mus musculus; assay: Antibacterial activity was determined against Staphylococcus aureus Smith at a challenge dose of 1.32*10e7 (cells/mouse) administered subcutaneously; conditions: sc; procedure, shortened: as §2
[12] = system: Mus musculus; assay: Antibacterial activity was determined against Streptococcus pneumoniae C 0096 at a challenge dose of 1.60*10e2 (cells/mouse) administered subcutaneously; conditions: sc; procedure, shortened: as §2
[13] = system: Streptococcus pneumoniae; assay: In vitro antibacterial activity against clinical isolates Ampicillin-insensitive Streptococcus pneumoniae was determined; procedure, shortened: as §1
[14] = system: Mus musculus; assay: Antibacterial activity was determined against Enterococcus faecalis C 0063 at a challenge dose of 7.00*10e7 (cells/mouse) administered subcutaneously; conditions: sc; procedure, shortened: as §2
[15] = system: Mus musculus; assay: Antibacterial activity was determined against MRSA 5120 at a challenge dose of 7.6*10e7 (cells/mouse) administered subcutaneously; conditions: sc; procedure, shortened: as §2
[16] = system: Staphylococcus aureus; assay: In vitro antibacterial activity against clinical isolates methicillin-resistant Staphylococcus aureus was determined
Procedure, shortened: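 2-fold agar dilution on Müller-Hinton agar. Overnight broth cultures were diluted to about 10^6 CFU/mL, and 10^4 CFU/spot was applied to plates with graded drug concentrations.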

[17] = system: Staphylococcus aureus; assay: […] was determined against MRSA 5120
[18] = system: Mus musculus; assay: Antibacterial activity was determined against MRSA 5129 at a challenge dose of 1.38*10e8 (cells/mouse) administered subcutaneously; conditions: sc
Procedure, shortened: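 Male ICR mice (~20 g, 10 per dose group) were challenged intraperitoneally with 0.5 mL of about 10-100 times the LD50. Inoculum was an overnight 37 °C tryptic soy broth culture suspended in fresh broth with 5% gastric mucin. Various subcutaneous doses were given 1 h post-infection. Survivors were counted on day 7, and ED50 with 95% confidence limits was derived by probit.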

[19] = system: Mus musculus; assay: Antibacterial activity was determined against MRSA 5038 at a challenge dose of 1.00*10e7 (cells/mouse) administered subcutaneously; conditions: sc; procedure, shortened: as §2
[20] = system: Staphylococcus aureus; assay: […] was determined against MRSA 5129

NC(=O)C[n+]1ccc(SCC2=C(C(=O)O)N3C(=O)[C@@H](NC(=O)/C(=N\OC4CCCC4)c4csc(N)n4)[C@H]3CO2)cc1.O=S(=O)([O-])O
MIC [1]: 6.25 µg/mL | MIC [2]: 1.56 µg/mL | MIC [3]: 1.56 µg/mL | MIC [4]: 0.2 µg/mL | MIC [5]: 0.1 µg/mL | MIC [6]: 0.2 µg/mL | MIC [7]: 0.05 µg/mL | MIC [8]: 3.13 µg/mL

CN(C)C(=O)C[n+]1ccc(SCC2=C(C(=O)O)N3C(=O)[C@@H](NC(=O)/C(=N\OC4CCCC4)c4csc(N)n4)[C@H]3CO2)cc1.O=S(=O)([O-])O
MIC [1]: 12.5 µg/mL | MIC [2]: 1.56 µg/mL | MIC [3]: 1.56 µg/mL | MIC [4]: 0.78 µg/mL | MIC [5]: 0.2 µg/mL | MIC [6]: 0.78 µg/mL | MIC [7]: 0.39 µg/mL | MIC [8]: 12.5 µg/mL

C=CC[n+]1ccc(SCC2=C(C(=O)O)N3C(=O)[C@@H](NC(=O)/C(=N\OC4CCCC4)c4csc(N)n4)[C@H]3CO2)cc1.O=S(=O)([O-])O
MIC [1]: 6.25 µg/mL | MIC [2]: 1.56 µg/mL | MIC [3]: 0.78 µg/mL | MIC [4]: 0.39 µg/mL | MIC [5]: 0.1 µg/mL | MIC [6]: 0.39 µg/mL | MIC [7]: 0.05 µg/mL | MIC [8]: 6.25 µg/mL

Nc1nc(/C(=N/OC2CCCC2)C(=O)N[C@@H]2C(=O)N3C(C(=O)O)=C(CSc4cc[n+](CC(=O)N5CCC(O)CC5)cc4)OC[C@H]23)cs1.O=S(=O)([O-])O
MIC [1]: 25 µg/mL | MIC [2]: 3.13 µg/mL | MIC [3]: 3.13 µg/mL | MIC [4]: 0.78 µg/mL | MIC [5]: 0.2 µg/mL | MIC [6]: 1.56 µg/mL | MIC [7]: 0.39 µg/mL | MIC [8]: 12.5 µg/mL

CCC(=O)C[n+]1ccc(SCC2=C(C(=O)O)N3C(=O)[C@@H](NC(=O)/C(=N\OC4CCCC4)c4csc(N)n4)[C@H]3CO2)cc1.O=S(=O)([O-])O
MIC [1]: 6.25 µg/mL | MIC [2]: 1.56 µg/mL | MIC50 [9]: 3.13 µg/mL | MIC80 [9]: 3.13 µg/mL | MIC90 [9]: 6.25 µg/mL | MIC [3]: 1.56 µg/mL | MIC [4]: 0.39 µg/mL | ED50 [10]: 0.15 mg/kg | MIC [5]: 0.2 µg/mL | ED50 [11]: 0.22 mg/kg | MIC [6]: 0.39 µg/mL | ED50 [12]: 0.56 mg/kg | MIC50 [13]: 0.025 µg/mL | MIC80 [13]: 0.05 µg/mL | MIC90 [13]: 0.05 µg/mL | ED50 [14]: 5.23 mg/kg | ED50 [15]: 1 mg/kg | MIC [7]: 0.2 µg/mL | MIC50 [16]: 6.25 µg/mL | MIC80 [16]: 6.25 µg/mL | MIC90 [16]: 6.25 µg/mL | MIC [17]: 6.25 µg/mL | MIC [8]: 6.25 µg/mL

CC(C)(C)NC(=O)C[n+]1ccc(SCC2=C(C(=O)O)N3C(=O)[C@@H](NC(=O)/C(=N\OC4CCCC4)c4csc(N)n4)[C@H]3CO2)cc1.O=S(=O)([O-])O
MIC [1]: 12.5 µg/mL | MIC [2]: 3.13 µg/mL | MIC [3]: 1.56 µg/mL | MIC [4]: 1.56 µg/mL | MIC [5]: 0.2 µg/mL | MIC [6]: 1.56 µg/mL | MIC [7]: 0.39 µg/mL | MIC [8]: 25 µg/mL

CC1(C)S[C@@H]2[C@H](NC(=O)[C@H](N)c3ccccc3)C(=O)N2[C@H]1C(=O)O [AMPICILLIN]
ED50 [12]: 8.23 mg/kg | MIC50 [13]: 3.13 µg/mL (≈ 8.96 µM) | MIC80 [13]: 3.13 µg/mL (≈ 8.96 µM) | MIC90 [13]: 3.13 µg/mL (≈ 8.96 µM)

CO[C@@]1(NC(=O)CSC(F)F)C(=O)N2C(C(=O)O)=C(CSc3nnnn3CCO)CO[C@@H]21 [FLOMOXEF]
MIC [1]: 50 µg/mL (≈ 101 µM) | MIC [2]: 0.78 µg/mL (≈ 1.57 µM) | MIC50 [9]: > 100 µg/mL | MIC80 [9]: > 100 µg/mL | MIC90 [9]: > 100 µg/mL | MIC [3]: 100 µg/mL (≈ 201 µM) | MIC [4]: 0.1 µg/mL (≈ 0.201 µM) | ED50 [10]: 0.43 mg/kg | MIC [5]: 0.39 µg/mL (≈ 0.786 µM) | MIC [6]: 0.1 µg/mL (≈ 0.201 µM) | ED50 [12]: 18.6 mg/kg | MIC50 [13]: 3.13 µg/mL (≈ 6.3 µM) | MIC80 [13]: 6.25 µg/mL (≈ 12.6 µM) | MIC90 [13]: 6.25 µg/mL (≈ 12.6 µM) | ED50 [14]: > 200 mg/kg | ED50 [15]: 8.52 mg/kg | MIC [7]: 0.39 µg/mL (≈ 0.786 µM) | MIC50 [16]: 25 µg/mL (≈ 50.4 µM) | MIC80 [16]: 100 µg/mL (≈ 201 µM) | MIC90 [16]: 100 µg/mL (≈ 201 µM) | MIC [17]: 25 µg/mL (≈ 50.4 µM) | MIC [8]: > 100 µg/mL

CN[C@H](CC(C)C)C(=O)N[C@H]1C(=O)N[C@@H](CC(N)=O)C(=O)N[C@H]2C(=O)N[C@H]3C(=O)N[C@H](C(=O)N[C@H](C(=O)O)c4cc(O)cc(O)c4-c4cc3ccc4O)[C@H](O)c3ccc(c(Cl)c3)Oc3cc2cc(c3O[C@@H]2O[C@H](CO)[C@@H](O)[C@H](O)[C@H]2O[C@H]2C[C@](C)(N)[C@H](O)[C@H](C)O2)Oc2ccc(cc2Cl)[C@H]1O [VANCOMYCIN]
MIC [1]: 0.78 µg/mL (≈ 0.538 µM) | MIC [2]: > 100 µg/mL | ED50 [18]: 18.7 mg/kg | MIC [3]: 0.78 µg/mL (≈ 0.538 µM) | MIC [4]: > 100 µg/mL | MIC [5]: 0.78 µg/mL (≈ 0.538 µM) | ED50 [19]: 2.7 mg/kg | ED50 [11]: 3.74 mg/kg | MIC [6]: > 100 µg/mL | ED50 [15]: 11.5 mg/kg | MIC [7]: 3.13 µg/mL (≈ 2.16 µM) | MIC [20]: 0.78 µg/mL (≈ 0.538 µM) | MIC50 [16]: 1.56 µg/mL (≈ 1.08 µM) | MIC80 [16]: 1.56 µg/mL (≈ 1.08 µM) | MIC90 [16]: 1.56 µg/mL (≈ 1.08 µM) | MIC [17]: 0.78 µg/mL (≈ 0.538 µM) | MIC [8]: > 100 µg/mL
